Values after ≈ are worked out from the molar mass of the structure shown.
How the values were obtained:
Plasmodium falciparum [1] = assay: Antimalarial activity against chloroquine-sensitive/mefloquine-resistant Plasmodium falciparum D6 by malaria SYBR green 1-based fluorescence (MSF) assay; format: functional, organism-based
Plasmodium falciparum [2] = assay: Antimalarial activity against chloroquine-resistant/mefloquine-sensitive Plasmodium falciparum W2 by malaria SYBR green 1-based fluorescence (MSF) assay; format: functional, organism-based
Plasmodium falciparum [3] = assay: Antimalarial activity against chloroquine /mefloquine/pyrimethamine-resistant Plasmodium falciparum C235 by malaria SYBR green 1-based fluorescence (MSF) assay; format: functional, organism-based
[4] = Aqueous solubility of the compound at 1 mM by UV spectroscopic assay; format: physicochemical; settings: buffer
Procedure, shortened: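 Modified UV-spectroscopic method on the free base. A 1 mM DMSO stock was diluted to 4, 8, 12, 16 and 20 μM (2% DMSO in water) to build calibration curves. Each compound was suspended in medium to saturation, centrifuged at 8000 rpm for 10 min and filtered. Absorbance was read at 280 nm, 25 °C, and concentration was taken from the calibration best-fit line.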

Plasmodium falciparum [5] = assay: Antigametocytocidal activity against Plasmodium falciparum NF54-pfs16-[…] late (4 to 6) gametocyte assessed as viability at 120 uM after 72 hrs by MitoTracker Red CM-H2XRos/micro-plate confocal imaging system; format: functional; settings: NF54, 72 h
Plasmodium falciparum [6] = assay: Antigametocytocidal activity against Plasmodium falciparum NF54-pfs16-[…] early (1 to 3) gametocyte assessed as viability after 72 hrs by MitoTracker Red CM-H2XRos/micro-plate confocal imaging system; format: functional, organism-based; settings: NF54, 72 h
Plasmodium falciparum [7] = assay: Antigametocytocidal activity against Plasmodium falciparum NF54-pfs16-[…] late (4 to 6) gametocyte assessed as viability after 72 hrs by MitoTracker Red CM-H2XRos/micro-plate confocal imaging system; format: functional, organism-based; settings: NF54, 72 h
Plasmodium falciparum [8] = assay: Antigametocytocidal activity against Plasmodium falciparum NF54-pfs16-[…] late (4 to 6) gametocyte assessed as viability at 40 uM after 72 hrs by MitoTracker Red CM-H2XRos/micro-plate confocal imaging system; format: functional; settings: NF54, 72 h
[9] = target: Intercellular adhesion molecule 1 (Homo sapiens) (UniProt P05362); assay: Inhibition of human type O erythrocyte ICAM1-mediated Plasmodium falciparum infection with at 50 uM
Intercellular adhesion molecule 1 (Homo sapiens), sequence (P05362 whole entry): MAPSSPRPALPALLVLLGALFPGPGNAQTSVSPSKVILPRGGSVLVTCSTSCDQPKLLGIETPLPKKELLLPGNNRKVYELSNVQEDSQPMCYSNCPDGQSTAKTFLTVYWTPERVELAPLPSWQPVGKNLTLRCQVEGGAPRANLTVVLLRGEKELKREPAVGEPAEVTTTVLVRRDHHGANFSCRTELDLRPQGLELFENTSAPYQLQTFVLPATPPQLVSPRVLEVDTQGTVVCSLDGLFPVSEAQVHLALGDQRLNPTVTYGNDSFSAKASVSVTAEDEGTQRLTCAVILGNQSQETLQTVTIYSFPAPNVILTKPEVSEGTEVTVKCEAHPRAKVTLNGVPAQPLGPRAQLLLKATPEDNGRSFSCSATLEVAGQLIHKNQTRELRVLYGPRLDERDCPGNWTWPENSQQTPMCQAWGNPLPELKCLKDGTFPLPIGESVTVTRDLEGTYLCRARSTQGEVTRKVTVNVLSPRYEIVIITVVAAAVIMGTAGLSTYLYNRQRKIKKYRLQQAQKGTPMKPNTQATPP

O=c1c(O)c(-c2ccc(O)c(O)c2)oc2c(CNCc3ccccc3)c(O)cc(O)c12
IC50 (Plasmodium falciparum [1]): > 2180 nM
IC50 (Plasmodium falciparum [2]): > 2180 nM
IC50 (Plasmodium falciparum [3]): > 2180 nM
solubility at 1000 µM [4]: 49 µM (≈ 20.6 µg/mL)

O=c1c(O)c(-c2ccc(O)c(O)c2)oc2c(CNCCc3ccc(F)cc3)c(O)cc(O)c12
IC50 (Plasmodium falciparum [1]): 140 nM
IC50 (Plasmodium falciparum [2]): 290 nM
IC50 (Plasmodium falciparum [3]): 150 nM
solubility at 1000 µM [4]: 136 µM (≈ 61.7 µg/mL)

O=c1c(O)c(-c2ccc(O)c(O)c2)oc2c(CNCc3ccco3)c(O)cc(O)c12
IC50 (Plasmodium falciparum [1]): > 2230 nM
IC50 (Plasmodium falciparum [2]): > 2230 nM
IC50 (Plasmodium falciparum [3]): > 2230 nM
solubility at 1000 µM [4]: 40 µM (≈ 16.5 µg/mL)

CCN(CC)CCCC(C)Nc1ccnc2cc(Cl)ccc12 (stereo unspecified) [CHLOROQUINE]
inhibition at 120 µM (Plasmodium falciparum [5]): 100%

O=c1c(O)c(-c2ccc(O)c(O)c2)oc2c(CNCCc3ccccc3Cl)c(O)cc(O)c12
IC50 (Plasmodium falciparum [1]): 250 nM
IC50 (Plasmodium falciparum [2]): 290 nM
IC50 (Plasmodium falciparum [3]): 260 nM
solubility at 1000 µM [4]: 85 µM (≈ 39.9 µg/mL)

C[C@@H]1CC[C@H]2[C@@H](C)C(=O)O[C@@H]3O[C@@]4(C)CC[C@@H]1[C@]32OO4 [ARTEMISININ]
IC50 (Plasmodium falciparum [1]): 9 nM
IC50 (Plasmodium falciparum [2]): 7 nM
IC50 (Plasmodium falciparum [3]): 13 nM

O=c1c(O)c(-c2ccc(O)c(O)c2)oc2c(CNCc3cccc(F)c3)c(O)cc(O)c12
IC50 (Plasmodium falciparum [1]): 510 nM
IC50 (Plasmodium falciparum [2]): 690 nM
IC50 (Plasmodium falciparum [3]): 620 nM
solubility at 1000 µM [4]: 123 µM (≈ 54 µg/mL)

COc1ccc(C[C@H](N)C(=O)N[C@H]2[C@@H](O)[C@H](n3cnc4c(N(C)C)ncnc43)O[C@@H]2CO)cc1 [PUROMYCIN]
IC50 (Plasmodium falciparum [6]): 175 nM
IC50 (Plasmodium falciparum [7]): 194 nM

O=c1c(O)c(-c2ccc(O)c(O)c2)oc2c(CNCCc3cccc(F)c3)c(O)cc(O)c12
IC50 (Plasmodium falciparum [1]): 69 nM
IC50 (Plasmodium falciparum [2]): 130 nM
IC50 (Plasmodium falciparum [3]): 88 nM
solubility at 1000 µM [4]: 275 µM (≈ 125 µg/mL)

O=c1c(O)c(-c2ccc(O)c(O)c2)oc2c(CNCCc3ccccc3F)c(O)cc(O)c12
IC50 (Plasmodium falciparum [1]): 110 nM
IC50 (Plasmodium falciparum [2]): 240 nM
IC50 (Plasmodium falciparum [3]): 180 nM
solubility at 1000 µM [4]: 95 µM (≈ 43.1 µg/mL)

O=c1c(O)c(-c2ccc(O)c(O)c2)oc2c(CNCCc3ccc(Cl)cc3Cl)c(O)cc(O)c12
IC50 (Plasmodium falciparum [6]): 9670 nM
IC50 (Plasmodium falciparum [1]): 65 nM
IC50 (Plasmodium falciparum [2]): 71 nM
IC50 (Plasmodium falciparum [3]): 79 nM
solubility at 1000 µM [4]: 168 µM (≈ 84.7 µg/mL)
inhibition at 40 µM (Plasmodium falciparum [8]): 100%

O=c1c(O)c(-c2ccc(O)c(O)c2)oc2c(CNCc3ccc(Cl)cc3)c(O)cc(O)c12
IC50 (Plasmodium falciparum [1]): 370 nM
IC50 (Plasmodium falciparum [2]): 590 nM
IC50 (Plasmodium falciparum [3]): 430 nM
solubility at 1000 µM [4]: 110 µM (≈ 50.1 µg/mL)

O=c1c(O)c(-c2ccc(O)c(O)c2)oc2cc(O)cc(O)c12 [QUERCETIN]
IC50 (Plasmodium falciparum [1]): 9000 nM
IC50 (Plasmodium falciparum [2]): 2900 nM
IC50 (Plasmodium falciparum [3]): 13000 nM
solubility at 1000 µM [4]: 44 µM (≈ 13.3 µg/mL)

O[C@@H](c1cc(C(F)(F)F)nc2c(C(F)(F)F)cccc12)[C@H]1CCCCN1 [(S,R)-MEFLOQUINE]
IC50 (Plasmodium falciparum [2]): 7 nM
IC50 (Plasmodium falciparum [3]): 77 nM

O=c1c(O)c(-c2ccc(O)c(O)c2)oc2c(CNCCc3cccc(Cl)c3)c(O)cc(O)c12
IC50 (Plasmodium falciparum [6]): 6790 nM
IC50 (Plasmodium falciparum [1]): 69 nM
IC50 (Plasmodium falciparum [2]): 79 nM
IC50 (Plasmodium falciparum [3]): 80 nM
solubility at 1000 µM [4]: 199 µM (≈ 93.5 µg/mL)
inhibition at 40 µM (Plasmodium falciparum [8]): 100%

O=c1c(O)c(-c2ccc(O)c(O)c2)oc2c(CNCCc3ccc(Cl)cc3)c(O)cc(O)c12
IC50 (Plasmodium falciparum [1]): 830 nM
IC50 (Plasmodium falciparum [2]): 1900 nM
IC50 (Plasmodium falciparum [3]): 1200 nM
solubility at 1000 µM [4]: 99 µM (≈ 46.5 µg/mL)

C[C@H]1[C@H](OC(=O)CCC(=O)O)O[C@@H]2O[C@@]3(C)CC[C@H]4[C@H](C)CC[C@@H]1[C@@]24OO3 [ARTESUNATE]
IC50 (Plasmodium falciparum [6]): 3 nM

O=c1c(O)c(-c2ccc(O)c(O)c2)oc2c(CNCC3CCCO3)c(O)cc(O)c12 (stereo unspecified)
IC50 (Plasmodium falciparum [1]): > 2210 nM
IC50 (Plasmodium falciparum [2]): > 2210 nM
IC50 (Plasmodium falciparum [3]): > 2210 nM
solubility at 1000 µM [4]: 39 µM (≈ 16.2 µg/mL)

Oc1cc(O)c2c(c1)O[C@H](c1ccc(O)c(O)c1)[C@@H](O)C2 [CIANIDANOL]
IC50 (Plasmodium falciparum [1]): 6700 nM
IC50 (Plasmodium falciparum [2]): 6000 nM
IC50 (Plasmodium falciparum [3]): 5900 nM

O=c1c(O)c(-c2ccc(O)c(O)c2)oc2c(CNCCc3c(Cl)cccc3Cl)c(O)cc(O)c12
IC50 (Plasmodium falciparum [1]): 160 nM
IC50 (Plasmodium falciparum [2]): 230 nM
IC50 (Plasmodium falciparum [3]): 150 nM
solubility at 1000 µM [4]: 199 µM (≈ 100 µg/mL)

O=C(O[C@@H]1Cc2c(O)cc(O)cc2O[C@@H]1c1cc(O)c(O)c(O)c1)c1cc(O)c(O)c(O)c1 [EPIGALOCATECHIN GALLATE]
IC50 (Plasmodium falciparum [1]): 73 nM
IC50 (Plasmodium falciparum [2]): 1400 nM
IC50 (Plasmodium falciparum [3]): 610 nM
inhibition [9]: 85%

O=c1c(O)c(-c2ccc(O)c(O)c2)oc2c(CN3CCCCC3)c(O)c(CN3CCCCC3)c(O)c12
IC50 (Plasmodium falciparum [1]): 1700 nM
IC50 (Plasmodium falciparum [2]): 1200 nM
IC50 (Plasmodium falciparum [3]): 3100 nM
solubility at 1000 µM [4]: 247 µM (≈ 123 µg/mL)

O=c1c(O)c(-c2ccc(O)c(O)c2)oc2c(CNCCc3ccccc3)c(O)cc(O)c12
IC50 (Plasmodium falciparum [1]): 2110 nM
IC50 (Plasmodium falciparum [2]): > 2120 nM
IC50 (Plasmodium falciparum [3]): > 2120 nM
solubility at 1000 µM [4]: 41 µM (≈ 17.9 µg/mL)

O=c1c(O)c(-c2ccc(O)c(O)c2)oc2c(CNCc3ccc(F)cc3)c(O)cc(O)c12
IC50 (Plasmodium falciparum [1]): 410 nM
IC50 (Plasmodium falciparum [2]): 720 nM
IC50 (Plasmodium falciparum [3]): 700 nM
solubility at 1000 µM [4]: 212 µM (≈ 93.2 µg/mL)

CN1CCN(Cc2c(O)cc(O)c3c(=O)c(O)c(-c4ccc(O)c(O)c4)oc23)CC1
IC50 (Plasmodium falciparum [1]): 2900 nM
IC50 (Plasmodium falciparum [2]): 2400 nM
IC50 (Plasmodium falciparum [3]): 5300 nM
solubility at 1000 µM [4]: 131 µM (≈ 54.3 µg/mL)

O=c1c(O)c(-c2ccc(O)c(O)c2)oc2c(CNCc3cccc(Cl)c3)c(O)cc(O)c12
IC50 (Plasmodium falciparum [1]): 190 nM
IC50 (Plasmodium falciparum [2]): 260 nM
IC50 (Plasmodium falciparum [3]): 220 nM
solubility at 1000 µM [4]: 107 µM (≈ 48.8 µg/mL)

Reference: ChEMBL document CHEMBL3351935, “The synthesis, antimalarial activity and CoMFA analysis of novel aminoalkylated quercetin analogs” (Bioorg Med Chem Lett, 2015)
